From publication PMC3401279 (ACS Chemical Biology, 2012)
“Also recorded” adds a separate entry of the source.

Tests used:
mTAAR7e = target: T1, mTAAR7e (Mus musculus, UniProt Q5QD09); assay: cAMP-dependent CRE-SEAP reporter gene assay in transfected HEK293 cells, mTAAR7e; type: cell-based; details: ligand 10 μM
T1 sequence (Q5QD09 1-358): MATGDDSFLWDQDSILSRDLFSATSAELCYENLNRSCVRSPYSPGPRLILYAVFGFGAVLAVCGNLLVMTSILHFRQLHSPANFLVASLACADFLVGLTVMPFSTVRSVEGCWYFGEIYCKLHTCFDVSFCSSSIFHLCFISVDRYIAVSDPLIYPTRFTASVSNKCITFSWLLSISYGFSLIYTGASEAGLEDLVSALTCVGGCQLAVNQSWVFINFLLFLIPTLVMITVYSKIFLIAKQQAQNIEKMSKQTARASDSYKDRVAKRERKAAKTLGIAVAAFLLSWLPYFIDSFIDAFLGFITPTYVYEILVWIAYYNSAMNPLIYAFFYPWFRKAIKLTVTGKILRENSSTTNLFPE
Outline: (§1)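 HEK293 cells were co-transfected with a TAAR plasmid and a cAMP-dependent secreted alkaline phosphatase reporter (CRE-SEAP). Receptors were expressed both unmodified and as fusions with an N-terminal bovine rhodopsin sequence (Rho tag) that aids surface expression. Transfected cells were incubated with test compound at 10 μM. Secreted phosphatase activity was quantified with a fluorescent substrate as the activation read-out. Triplicates ± s.d.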

[1] = test system: mTAAR7f-SS (mTAAR7f Y132S, C133S); assay: cellular reporter gene assay, mutant mTAAR7f-SS; type: cell-based, mouse; details: mutant versus mTAAR7f, increase
rTAAR7h = target: T2, rTAAR7h (Rattus norvegicus, UniProt Q923Y4); assay: cAMP-dependent CRE-SEAP reporter gene assay in transfected HEK293 cells, rTAAR7h; type: cell-based; details: ligand 10 μM
T2 sequence (Q923Y4 1-358): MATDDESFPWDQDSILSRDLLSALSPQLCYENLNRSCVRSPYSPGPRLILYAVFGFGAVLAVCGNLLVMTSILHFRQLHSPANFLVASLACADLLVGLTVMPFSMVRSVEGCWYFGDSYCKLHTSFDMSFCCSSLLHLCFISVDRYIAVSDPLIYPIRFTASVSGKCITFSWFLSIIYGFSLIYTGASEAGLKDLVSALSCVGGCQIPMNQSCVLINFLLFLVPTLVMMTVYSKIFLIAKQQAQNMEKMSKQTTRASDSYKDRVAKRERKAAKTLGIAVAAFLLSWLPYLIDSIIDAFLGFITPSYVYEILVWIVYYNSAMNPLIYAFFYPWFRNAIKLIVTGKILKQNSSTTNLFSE
Outline: as §1

[2] = test system: mTAAR7e-YC (mTAAR7e S132Y, S133C); assay: cellular reporter gene assay, mutant mTAAR7e-YC; type: cell-based, mouse; details: mutant versus mTAAR7e; for decreased affinity of mTAAR7e-YC: decrease
rTAAR7d = target: T3, rTAAR7d (Rattus norvegicus, UniProt Q923X5); assay: cAMP-dependent CRE-SEAP reporter gene assay in transfected HEK293 cells, rTAAR7d; type: cell-based; details: ligand 10 μM
T3 sequence (Q923X5 1-358): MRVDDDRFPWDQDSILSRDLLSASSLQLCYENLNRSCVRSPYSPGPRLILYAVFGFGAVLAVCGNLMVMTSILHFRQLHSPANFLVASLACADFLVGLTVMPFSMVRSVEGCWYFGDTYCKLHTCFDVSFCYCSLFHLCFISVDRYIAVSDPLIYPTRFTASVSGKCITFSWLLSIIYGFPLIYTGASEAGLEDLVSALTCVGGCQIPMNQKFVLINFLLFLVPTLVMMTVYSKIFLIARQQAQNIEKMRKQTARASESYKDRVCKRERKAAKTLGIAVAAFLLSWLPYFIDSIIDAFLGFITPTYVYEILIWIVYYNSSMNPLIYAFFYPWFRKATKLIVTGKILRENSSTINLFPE
Outline: as §1

mTAAR7f = target: T4, mTAAR7f (Mus musculus, UniProt Q5QD08); assay: cAMP-dependent CRE-SEAP reporter gene assay in transfected HEK293 cells, mTAAR7f; type: cell-based; details: ligand 10 μM
T4 sequence (Q5QD08 1-358): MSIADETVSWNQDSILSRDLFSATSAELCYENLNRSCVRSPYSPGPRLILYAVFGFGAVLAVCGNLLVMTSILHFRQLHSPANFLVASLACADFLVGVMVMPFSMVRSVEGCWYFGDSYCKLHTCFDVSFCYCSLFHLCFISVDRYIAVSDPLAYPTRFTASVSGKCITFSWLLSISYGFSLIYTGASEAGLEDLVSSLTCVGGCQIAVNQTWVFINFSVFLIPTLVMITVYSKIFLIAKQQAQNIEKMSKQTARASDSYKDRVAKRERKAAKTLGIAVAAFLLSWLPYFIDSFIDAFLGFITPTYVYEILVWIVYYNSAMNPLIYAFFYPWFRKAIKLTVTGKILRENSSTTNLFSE
Outline: as §1

rTAAR7b = target: T5, rTAAR7b (Rattus norvegicus, UniProt Q923X8); assay: cAMP-dependent CRE-SEAP reporter gene assay in transfected HEK293 cells, rTAAR7b; type: cell-based; details: ligand 10 μM
T5 sequence (Q923X8 1-358): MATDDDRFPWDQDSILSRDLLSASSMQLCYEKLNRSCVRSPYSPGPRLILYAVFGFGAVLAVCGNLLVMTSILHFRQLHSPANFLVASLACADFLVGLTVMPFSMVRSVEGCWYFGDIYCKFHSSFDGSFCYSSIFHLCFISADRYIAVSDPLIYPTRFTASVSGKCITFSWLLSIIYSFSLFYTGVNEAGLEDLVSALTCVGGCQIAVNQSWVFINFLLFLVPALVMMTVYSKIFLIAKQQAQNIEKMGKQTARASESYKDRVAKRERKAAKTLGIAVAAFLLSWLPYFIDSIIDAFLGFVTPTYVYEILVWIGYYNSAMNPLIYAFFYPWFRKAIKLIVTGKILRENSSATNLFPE
Outline: as §1

mTAAR7b = target: T6, mTAAR7b (Mus musculus, UniProt Q5QD11); assay: cAMP-dependent CRE-SEAP reporter gene assay in transfected HEK293 cells, mTAAR7b; type: cell-based; details: ligand 10 μM
T6 sequence (Q5QD11 1-358): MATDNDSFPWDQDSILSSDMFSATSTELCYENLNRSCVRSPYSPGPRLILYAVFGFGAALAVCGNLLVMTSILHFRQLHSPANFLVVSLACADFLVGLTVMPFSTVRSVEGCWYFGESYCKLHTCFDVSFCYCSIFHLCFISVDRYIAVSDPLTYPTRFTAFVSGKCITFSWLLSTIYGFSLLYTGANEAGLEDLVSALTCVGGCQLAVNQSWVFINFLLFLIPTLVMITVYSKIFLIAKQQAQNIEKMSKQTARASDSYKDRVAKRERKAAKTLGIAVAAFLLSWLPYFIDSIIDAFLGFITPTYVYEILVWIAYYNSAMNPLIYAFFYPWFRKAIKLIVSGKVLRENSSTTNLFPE
Outline: as §1

TAAR5 = details: cited from earlier work
rodents = details: carnivore odor; cited from earlier work
TAAR4 = details: cited from earlier work

With `CN(C)CCc1ccccc1` [ligand 6, N,N-dimethyl-2-phenylethylamine] the “activation of mTAAR7e (reporter response)” value (mTAAR7e) was “respond; also recorded: activated”, the “increases in affinity of mTAAR7f-SS” value [1] was > 1,000 fold and the “activation of rTAAR7h (reporter response)” value (rTAAR7h) was “respond; also recorded: activated”. The “decreased affinity of mTAAR7e-YC” value [2] was > 1,000 fold.

With `CN(C)C1CCCCC1` [ligand 10, N,N-dimethylcyclohexylamine] the “activation of rTAAR7d (reporter response)” value (rTAAR7d) was “respond; also recorded: activated”, the “activation of mTAAR7f (reporter response)” value (mTAAR7f) was “respond; also recorded: activated” and the “activation of rTAAR7b (reporter response)” value (rTAAR7b) was “respond; also recorded: activated”. The “activation of mTAAR7b (reporter response)” value (mTAAR7b) was “respond; also recorded: activated” and the “enhanced affinity of mTAAR7e-YC” value ([2]; increase) was > 1,000 fold.

In the case of `COc1ccc2[nH]cc(CCN(C)C)c2c1` [ligand 7, 5-methoxy-N,N-dimethyltryptamine], the “increases in affinity of mTAAR7f-SS” value [1] is reported as > 1,000 fold and the “decreased affinity of mTAAR7e-YC” value [2] is reported as > 1,000 fold.

For `CN(C)C` [ligand 4, trimethylamine], the TAAR5 agonist (TAAR5) is given as “agonist”.

For `NCCc1ccccc1` [ligand 3, 2-phenylethylamine], the “behavioral effect of odor on rodents” value (rodents) is listed as “repels rodents” and the TAAR4 agonist (TAAR4) is listed as “agonist”.
